Experimental data reported in ChEMBL document CHEMBL5120861, “Short peptide pharmacophores developed from protein phosphatase-1 disrupting peptides (PDPs)” (Bioorg Med Chem, 2022).

What was measured:
[1] = Disruption of PP1 holoenzyme (unknown origin) interaction with protein inhibitor 2 assessed as increase in PP1 phosphatase activity by measuring increase in fluorescence using DiFMUP as substrate enzyme preincubated with I2 for ten mins followed by compound treatment for 20 mins followed by substrate addition by fluorescence based analysis; design: species or system Homo sapiens
[2] = Binding affinity to PP1 (unknown origin) assessed as dissociation constant at compound to protein molar ratio of 1:1 by isothermal titration calorimetry assay; design: species or system Homo sapiens
In short: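 PP1 dialysed into 20 mM TrisCl pH 7.4, 200 mM NaCl, 1 mM TCEP; precipitate removed, protein concentrated to 19.16 μM (0.72 mg/ml) in cell. Peptide dissolved in final dialysis buffer (also the reference), 500 μM in syringe, 1.8 μl injections every 2 min at 25°C. Data corrected for dilution heat and fitted for Kd and stoichiometry.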

Homo sapiens = species: Homo sapiens; test: Binding affinity to PP1 (unknown origin) assessed as change in entropy at compound to protein molar ratio of 1:1 by isothermal titration calorimetry assay
In short: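 PP1 dialyzed into 20 mM TrisCl pH 7.4, 200 mM NaCl, 1 mM TCEP, precipitate removed, 19.16 μM (0.72 mg/ml) in the cell. Compound 500 μM in last dialysis buffer, injected 1.8 μl every 2 min at 25°C. Data corrected for dilution heat and fitted for stoichiometry, Kd, ΔH, ΔS.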

[3] = Binding affinity to PP1 (unknown origin) assessed as binding to RVxF binding site of PP1 by competing with PDP incubated for 60 mins in presence of biotin-PDP2 by ALPHA assay; design: species or system Homo sapiens
In short: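 His-tagged PP1 200 nM with biotin-PDP2 67 nM in 50 mM TrisCl pH 7.5, 150 mM NaCl, 0.05% Tween 20, 1 mM MnCl2, 0.1% BSA; serial dilutions starting from 10 mM, 60 min rt; then streptavidin-donor and anti-His-acceptor beads at 5 μg/ml final, 90 min rt in dark; excitation 680 nm, emission 570 nm. Non-specific control used 22 nM GST(His-Biotin) instead.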

CC(C)[C@H](NC(=O)[C@H](CCCNC(=N)N)NC(=O)[C@@H](N)CCCCN)C(=O)N[C@@H](Cc1cnc[nH]1)C(=O)N[C@@H](Cc1ccccc1)C(N)=O
EC50 [1]: 600 nM
Kd [2]: 2100 nM
deltaS (Homo sapiens): 3.94 cal/mol/deg
IC50 [3]: 124000 nM
